Results gathered from unrelated publications.
Each line is one published result; the experiments were not run side by side.
Effect on: DPPH scavenging

SMILES | test | setting | IC50
CCOC(=O)C1=C(CCl)NC(=O)NC1c1ccccc1 (centres unmarked) | – | – | 207 µM
O=c1c(O)c(-c2ccc(O)c(O)c2)oc2cc(O)cc(O)c12 | – | – | 18.6 µM
CCCCCCCCCCCCCCCC1NCCc2cc(O)c(O)cc21 (centres unmarked) | absorbance | 30 min, dark | 37.3 µM
O=C1O[C@H]([C@@H](O)CO)C(O)=C1O | absorbance | 30 min | 90.1 µM
COc1cccc(C2NCCc3cc(O)c(O)cc32)c1O (centres unmarked) | absorbance | 30 min, dark | 6.49 µM
CCCCCCCCCCCCCCCCCCc1ccc(O)cc1 | – | – | 204 µM
O=C1O[C@H]([C@@H](O)CO)C(O)=C1O | absorbance | 30 min, dark | 30.8 µM
CCOC(=O)C1=C(CSC2=NCCS2)NC(=O)NC1c1ccc(F)cc1F (centres unmarked) | – | – | 137 µM
CCCCCCCCCCC1NCCc2cc(O)c(O)cc21 (centres unmarked) | absorbance | 30 min, dark | 60.7 µM
CCOC(=O)C1=C(CCl)NC(=O)NC1c1cccc(Cl)c1 (centres unmarked) | – | – | 104 µM
O=C1O[C@H]([C@@H](O)CO)C(O)=C1O | – | – | 9.1 µg/mL
O=C(O[C@@H]1COC(=O)c2cc(O)c(O)c(O)c2-c2c(cc(O)c(O)c2O)C(=O)O[C@H]1[C@@H]1OC(=O)c2cc(O)c(O)c(O)c2-c2c(O)c(O)c(O)c3c2C(=O)O[C@H]1[C@@H]3O)c1cc(O)c(O)c(O)c1 | absorbance | – | 5.37 µg/mL
Cc1ccc(NC(=O)CSc2nc3ccccc3cc2C=Nn2c(S)nnc2-c2ccccc2)cc1 | – | – | 120 µM
COc1cc(C2NCCc3cc(O)c(O)cc32)cc(OC)c1O (centres unmarked) | absorbance | 30 min, dark | 11.2 µM
CCOC(=O)C1=C(CCl)NC(=O)NC1c1cccc(OC)c1 (centres unmarked) | – | – | 86.7 µM
CCCCCC1NCCc2cc(O)c(O)cc21 (centres unmarked) | absorbance | 30 min, dark | 63 µM
CCOC(=O)C1=C(CSC2=NCCS2)NC(=O)NC1c1ccc(OC)cc1 (centres unmarked) | – | – | 139 µM
Cc1ccccc1NC(=O)CSc1nc2ccccc2cc1C=Nn1c(S)nnc1-c1ccccc1 | – | – | 131 µM
CCOC(=O)C1=C(CCl)NC(=O)NC1c1cccc(F)c1 (centres unmarked) | – | – | 179 µM
C=C(C)[C@@H]1CC[C@]2(C)CC[C@]3(C)[C@H](CC[C@@H]4[C@@]5(C)CC[C@H](O)C(C)(C)[C@@H]5CC[C@]43C)[C@@H]12 | absorbance | – | 18.6 µg/mL
